Common to all, as to type: cell-based
Test [1] concerns Huh-7. Briefly: Inhibition of NS5A in Hepatitis C virus subtype 3a infected in human HuH7 cells assessed as reduction in viral replication by luciferase reporter gene assay. The gist of the method:
(§1)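 Transient replicon assay with GT1a-H77, GT1b-Con1 or chimeric replicons, electroporated into a Huh7-derived cell line. Percent inhibition of replication, read as a drop in luciferase signal, was calculated at each concentration to give EC90. Values are means of at least two experiments.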
(In general: Reporter assays use an easily measured gene product as a stand-in for the process of interest.)

The subject of test [2] is Huh-7. Kind of test: Inhibition of NS5A in Hepatitis C virus subtype 1a infected in human HuH7 cells assessed as reduction in viral replication by luciferase reporter gene assay. The method in brief:
as §1

In test [3] the test system is Huh-7. Briefly: Inhibition of NS5A in Hepatitis C virus subtype 2b infected in human HuH7 cells assessed as reduction in viral replication by luciferase reporter gene assay. The gist of the method: as §1
Test [4] deals with T1, Nonstructural protein 5A (Hepatitis C virus), Q5L478 [Y93H].
T1 sequence (whole entry): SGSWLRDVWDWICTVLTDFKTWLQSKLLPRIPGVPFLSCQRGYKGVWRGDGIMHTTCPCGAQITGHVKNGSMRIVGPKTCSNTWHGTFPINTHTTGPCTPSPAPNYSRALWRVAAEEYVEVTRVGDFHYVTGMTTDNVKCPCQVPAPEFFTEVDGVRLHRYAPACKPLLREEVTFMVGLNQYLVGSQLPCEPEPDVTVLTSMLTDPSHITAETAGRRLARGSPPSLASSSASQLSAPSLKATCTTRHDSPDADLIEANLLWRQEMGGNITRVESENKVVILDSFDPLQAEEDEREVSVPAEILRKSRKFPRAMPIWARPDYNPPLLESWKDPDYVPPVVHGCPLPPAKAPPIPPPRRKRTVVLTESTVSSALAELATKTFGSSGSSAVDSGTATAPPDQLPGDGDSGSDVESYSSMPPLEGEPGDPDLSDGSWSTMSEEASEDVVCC
Briefly: Inhibition of NS5A Y93H mutant in Hepatitis C virus subtype 1a infected in human HuH7 cells assessed as reduction in viral replication by luciferase reporter gene assay. Conditions: Huh-7. The gist of the method: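 NS5A resistance variants engineered into GT1a-H77 or GT1b-Con1 replicons. Each variant replicon is transfected transiently by electroporation into a Huh7-derived cell line. Percent inhibition is taken from the drop in luciferase signal at each compound concentration, and EC90 is calculated from these. Values are means of at least two experiments.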

With `COC(=O)N[C@H](C(=O)N1CCC[C@H]1c1ncc(-c2cc(F)c3c(c2)OC(c2ccc4c(c2)CC[C@@H](C)O4)n2c-3cc3cc(-c4cnc([C@@H]5CCCN5C(=O)[C@@H](NC(=O)OC)C(C)C)[nH]4)ccc32)[nH]1)C(C)C` (stereo not given in full), the EC90 (commonly the concentration at which the effect reaches the 90% level) came to 0.02 nM in test [1], 5 pM in test [2], 7 nM in test [3] and 2 nM in test [4].
On the same counts, the results for `COC(=O)N[C@H](C(=O)N1CCC[C@H]1c1ncc(-c2cc(F)c3c(c2)OC(c2ccc4c(c2)CCC(C)(C)O4)n2c-3cc3cc(-c4cnc([C@@H]5CCCN5C(=O)[C@@H](NC(=O)OC)C(C)C)[nH]4)ccc32)[nH]1)C(C)C` (stereo not given in full) are 0.03 nM, 5 pM, 2 nM and 0.9 nM.
The matching figures for `COC(=O)N[C@H](C(=O)N1CCC[C@H]1c1ncc(-c2cc(F)c3c(c2)OC(c2ccc4c(c2)CCCC4)n2c-3cc3cc(-c4cnc([C@@H]5CCCN5C(=O)[C@@H](NC(=O)OC)C(C)C)[nH]4)ccc32)[nH]1)C(C)C` (stereo not given in full): 0.01 nM, 5 pM, 2 nM and 2 nM.
The matching figures for `COC(=O)N[C@H](C(=O)N1CCC[C@H]1c1ncc(-c2cc(F)c3c(c2)OC(c2ccc4c(c2)CCCO4)n2c-3cc3cc(-c4cnc([C@@H]5CCCN5C(=O)[C@@H](NC(=O)OC)C(C)C)[nH]4)ccc32)[nH]1)C(C)C` (stereo not given in full): 0.02 nM, 3 pM, 7 nM and 4 nM.
As for `COC(=O)N[C@H](C(=O)N1CCC[C@H]1c1ncc(-c2cc(F)c3c(c2)OC(c2ccc4c(c2)CC[C@H](C)O4)n2c-3cc3cc(-c4cnc([C@@H]5CCCN5C(=O)[C@@H](NC(=O)OC)C(C)C)[nH]4)ccc32)[nH]1)C(C)C` (stereo not given in full), the EC90 in test [1] came to 0.01 nM; in test [2] it was 4 pM; in test [3], 7 nM; in test [4] it was 3 nM.
On the same counts, the results for `COC(=O)N[C@H](C(=O)N1CCC[C@H]1c1ncc(-c2cc(F)c3c(c2)OC(c2ccc4c(c2)CC2CC2(C)O4)n2c-3cc3cc(-c4cnc([C@@H]5CCCN5C(=O)[C@@H](NC(=O)OC)C(C)C)[nH]4)ccc32)[nH]1)C(C)C` (mixture of isomers) are 0.03 nM, 5 pM, 5 nM and 1 nM.
On the same counts, the results for `COC(=O)N[C@H](C(=O)N1CCC[C@H]1c1ncc(-c2cc(F)c3c(c2)OC(c2ccc4c(c2)COC4)n2c-3cc3cc(-c4cnc([C@@H]5CCCN5C(=O)[C@@H](NC(=O)OC)C(C)C)[nH]4)ccc32)[nH]1)C(C)C` (stereo not given in full) are 0.02 nM, 3 pM, 2 nM and 5 nM.
The matching figures for `COC(=O)N[C@H](C(=O)N1CCC[C@H]1c1ncc(-c2cc(F)c3c(c2)OC(c2ccc4c(c2)COCC4)n2c-3cc3cc(-c4cnc([C@@H]5CCCN5C(=O)[C@@H](NC(=O)OC)C(C)C)[nH]4)ccc32)[nH]1)C(C)C` (stereo not given in full): 0.02 nM, 3 pM, 4 nM and 2 nM.
For `COC(=O)N[C@H](C(=O)N1CCC[C@H]1c1ncc(-c2cc(F)c3c(c2)OC(c2ccc4c(c2)OC(C)(C)CC4)n2c-3cc3cc(-c4cnc([C@@H]5CCCN5C(=O)[C@@H](NC(=O)OC)C(C)C)[nH]4)ccc32)[nH]1)C(C)C` (stereo not given in full), the EC90 in test [1] was determined as 0.02 nM; in test [2], 5 pM; in test [3] it was 2 nM; in test [4] it was 1 nM.
The matching figures for `COC(=O)N[C@H](C(=O)N1CCC[C@H]1c1ncc(-c2cc(F)c3c(c2)OC(c2ccc4c(c2)OCC(=O)N4)n2c-3cc3cc(-c4cnc([C@@H]5CCCN5C(=O)[C@@H](NC(=O)OC)C(C)C)[nH]4)ccc32)[nH]1)C(C)C` (stereo not given in full): 0.4 nM, 10 pM, 22 nM and 32 nM.

For the origin of these results see ChEMBL document CHEMBL4715796, “Discovery of Chromane Containing Hepatitis C Virus (HCV) NS5A Inhibitors with Improved Potency against Resistance-Associated Variants” (J Med Chem, 2016).
